Active and inactive are the calls of the source. The rule behind the calls is not given here.
How the values were obtained:
Nucleic Acid = assay: cleavage of Escherichia coli DNA by agarose gel electrophoresis; type: nucleic-acid assay
Procedure, shortened: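 Genomic DNA from E. coli grown 24 h at 37 °C in nutrient broth, isolated by SDS lysis, phenol and chloroform:isoamyl alcohol extraction, ethanol precipitation. Samples (1 mg/ml stock in DMF) added to DNA, incubated 2 h at 37 °C, mixed 1:1 with bromophenol blue, run on agarose gel in TAE beside DNA marker, 50 V for 30 min.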

[1] = Antioxidant activity assessed as ferric reduction; type: functional
Procedure, shortened: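 Reducing power: sample with 200 mmol/L sodium phosphate buffer (pH 6.6) and 2.5 mL 1% potassium ferricyanide, held 50 °C for 20 min, then 2.5 mL 10% (w/v) trichloroacetic acid added.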

[2] = Antioxidant activity assessed as equivalence of ascorbic acid; type: functional
Procedure, shortened: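 Phosphomolybdenum total antioxidant capacity: 10, 50 and 500 µg sample mixed with 1.9 mL reagent (0.6 M sulfuric acid, 28 mM sodium phosphate, 4 mM ammonium molybdate), heated 95 °C for 90 min, cooled; absorbance at 695 nm against blank. Expressed as ascorbic acid equivalents from an ascorbic acid standard graph.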

[3] = tested on: Radical scavenging activity; assay: Antioxidant activity assessed as DPPH radical scavenging activity; type: functional
Procedure, shortened: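 DPPH method: 10, 50 and 100 µg sample or BHA brought to 100 µl with MeOH, plus 5 mL 0.1 mM methanolic DPPH, shaken, left 20 min at 27 °C; absorbance at 517 nm versus control lacking sample. % scavenging = [(control OD − sample OD)/control OD] × 100.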

| Activity (Nucleic Acid) | SMILES | Activity [1] | Activity [2] | Activity [3] |
| --- | --- | --- | --- | --- |
| Active | Cc1ccc(C(/C=C/c2c(-c3ccccc3)[nH]c3ccc(C)cc23)=C2C(=O)NC(=O)NC2=O)cc1 | – | – | – |
| Active | Cc1ccc2[nH]c(-c3ccccc3)c(/C=C/C(=C3C(=O)NC(=O)NC3=O)c3ccccc3)c2c1 | – | – | – |
| Active | Cc1ccc(C(/C=C/c2c[nH]c3ccccc23)=C2C(=O)NC(=O)NC2=O)cc1 | Active | Active | – |
| Active | Cc1ccc(C(/C=C/c2c(-c3ccccc3)[nH]c3ccc(Cl)cc23)=C2C(=O)NC(=O)NC2=O)cc1 | – | – | Active |
| Active | O=C1NC(=O)C(=C(/C=C/c2c[nH]c3ccccc23)c2ccccc2)C(=O)N1 | Active | Active | – |
| Active | O=C1NC(=O)C(=C(/C=C/c2c(-c3ccccc3)[nH]c3ccc(Cl)cc23)c2ccc(Cl)cc2)C(=O)N1 | – | – | Active |
| Active | Cc1ccc2[nH]c(-c3ccccc3)c(/C=C/C(=C3C(=O)NC(=O)NC3=O)c3ccc(Cl)cc3)c2c1 | – | – | – |
| Active | O=C1NC(=O)C(=C(/C=C/c2c(-c3ccccc3)[nH]c3ccc(Cl)cc23)c2ccccc2)C(=O)N1 | – | – | Active |
| Active | O=C1NC(=O)C(=C(/C=C/c2c[nH]c3ccccc23)c2ccc(Cl)cc2)C(=O)N1 | Active | Active | – |

Reference: ChEMBL document CHEMBL1240445, “Synthesis, antioxidant and DNA cleavage activities of novel indole derivatives” (Eur J Med Chem, 2010)
